Laboratory results: ChEMBL document CHEMBL1146231, “Novel semisynthetic derivative of antibiotic Eremomycin active against drug-resistant gram-positive pathogens including Bacillus anthracis” (J Med Chem, 2007)
Values after ≈ are worked out from the molar mass of the structure shown. Active and inactive are the calls of the source. The rule behind the calls is not given here.

How the values were obtained:
[1] = Cmax in BALB/c mouse at 25 mg/kg, iv; format: ADME, organism-based; design: dose 25 mg/kg, route intravenous; conditions: in vivo
In short: (§1)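 Female BALB/c mice received the test compound by the iv, sc, ip or po route. Plasma exposure gave Cmax, bioavailability from the sc, ip and po routes, iv half-life, clearance and Vss. Clinical observations and mortality were also recorded.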

[2] = Clearance in BALB/c mouse at 25 mg/kg, iv; format: ADME, organism-based; design: dose 25 mg/kg, route intravenous; conditions: in vivo; in short: as §1
[3] = Cmax in BALB/c mouse at 25 mg/kg, ip; format: ADME, organism-based; design: dose 25 mg/kg, route intraperitoneal; conditions: in vivo; in short: as §1
[4] = Bioavailability in BALB/c mouse at 70 mg/kg, po; format: ADME, organism-based; conditions: in vivo; in short: as §1
[5] = Bioavailability in BALB/c mouse at 25 mg/kg, sc; format: ADME, organism-based; conditions: in vivo; in short: as §1
[6] = Half life in BALB/c mouse at 25 mg/kg, iv; format: ADME, organism-based; design: dose 25 mg/kg, route intravenous; conditions: in vivo; in short: as §1
[7] = Cmax in BALB/c mouse at 25 mg/kg, sc; format: ADME, organism-based; design: dose 25 mg/kg, route subcutaneous; conditions: in vivo; in short: as §1
[8] = Volume of distribution in BALB/c mouse at 25 mg/kg, iv; format: ADME, organism-based; design: dose 25 mg/kg, route intravenous; conditions: in vivo, read-out: Vss; in short: as §1
[9] = Bioavailability in BALB/c mouse at 25 mg/kg, ip; format: ADME, organism-based; conditions: in vivo; in short: as §1
Enterococcus faecium [10] = test: Antimicrobial activity against vancomycin-susceptible Enterococcus faecium 568 isolate; format: functional
In short: (§2)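 MICs were run by broth microdilution as recommended by NCCLS, in cation-adjusted Mueller-Hinton broth. Compound was serially diluted 2-fold, over a final range of 64 to 0.03 µg/mL after inoculation.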

Enterococcus faecalis [11] = test: Antimicrobial activity against vancomycin-resistant Enterococcus faecalis 560 isolate; format: functional; in short: as §2
Enterococcus faecium [12] = test: Antimicrobial activity against vancomycin-resistant Enterococcus faecium 569 isolate; format: functional; in short: as §2
Staphylococcus aureus [13] = test: Antimicrobial activity against glycopeptide intermediate resistant Staphylococcus aureus 3798 isolate; format: functional; in short: as §2
[14] = system: Staphylococcus haemolyticus; test: Antimicrobial activity against Staphylococcus haemolyticus 602 isolate; format: functional; in short: as §2
Staphylococcus aureus [15] = test: Antimicrobial activity against glycopeptide intermediate resistant Staphylococcus aureus 3793 isolate; format: functional; in short: as §2
Enterococcus faecalis [16] = test: Antimicrobial activity against vancomycin-susceptible Enterococcus faecalis 559 isolate; format: functional; in short: as §2
[17] = system: Staphylococcus epidermidis; test: Antimicrobial activity against Staphylococcus epidermidis 533 isolate; format: functional; in short: as §2
Enterococcus faecalis [18] = test: Antimicrobial activity against vancomycin-resistant Enterococcus faecalis Enfa_vre-2 isolate; format: functional; in short: as §2
Enterococcus faecalis [19] = test: Antimicrobial activity against vancomycin-resistant Enterococcus faecalis Enfa_t29862 isolate; format: functional; in short: as §2
Staphylococcus aureus [20] = test: Antimicrobial activity against methicillin-resistant Staphylococcus aureus Stau_HIP5827 isolate; format: functional; in short: as §2
Enterococcus faecalis [21] = test: Antimicrobial activity against vancomycin-susceptible Enterococcus faecalis Enfa_29212 isolate; format: functional; in short: as §2
Escherichia coli = test: Antimicrobial activity against Escherichia coli Esco_25922 isolate; format: functional
Mus musculus [22] = test: Survival of BALB/c mouse infected with Staphylococcus aureus PGO#172 assessed as mortality at 50 mg/kg, iv; format: functional, organism-based; design: dose 50 mg/kg
In short: (§3)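 Mice received a lethal dose of S. aureus PGO#172 (ATCC#29213) by intraperitoneal injection. They were treated with an iv bolus at 1, 5, 10, 25 or 50 mg/kg, in groups of five. Mortality was the endpoint, and ED50 was derived from the dose-response.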

Bacillus anthracis [23] = test: Protection against Bacillus anthracis challenged BALB/c mouse at 50 mg/kg, iv; format: functional, organism-based; design: dose 50 mg/kg
Mus musculus [24] = test: Survival of BALB/c mouse infected with Staphylococcus aureus PGO#172 assessed as mortality at 1 mg/kg, iv; format: functional, organism-based; design: dose 1 mg/kg; in short: as §3
Bacillus anthracis [25] = test: Protection against Bacillus anthracis challenged BALB/c mouse at 25 mg/kg, iv; format: functional, organism-based; design: dose 25 mg/kg

Structure (SMILES)	MIC (Enterococcus faecium [10]) [µg/mL]	MIC (Enterococcus faecalis [11]) [µg/mL]	MIC (Enterococcus faecium [12]) [µg/mL]	MIC (Staphylococcus aureus [13]) [µg/mL]	MIC [14] [µg/mL]	MIC (Staphylococcus aureus [15]) [µg/mL]	MIC (Enterococcus faecalis [16]) [µg/mL]	MIC [17] [µg/mL]	other results
CN[C@H](CC(C)C)C(=O)N[C@H]1C(=O)N[C@@H](CC(N)=O)C(=O)N[C@H]2C(=O)N[C@H]3C(=O)N[C@H](C(=O)N[C@H](C(=O)NC45CC6CC(CC(C6)C4)C5)c4cc(O)cc(O)c4-c4cc3ccc4O)[C@H](O[C@@H]3C[C@@](C)(N)[C@H](O)[C@@H](C)O3)c3ccc(cc3)Oc3cc2cc(c3O[C@H]2O[C@@H](CO)[C@H](O)[C@@H](O)[C@@H]2O[C@H]2C[C@](C)(N)[C@@H](O)[C@H](C)O2)Oc2ccc(cc2Cl)[C@H]1O	–	–	–	–	–	–	–	–	Cmax [1]: 11500 ng/mL; clearance [2]: 8.93 mL/min/kg; Cmax [3]: 9700 ng/mL; bioavailability [4]: 0%; bioavailability [5]: 78%; half-life [6]: 2.8 h; Cmax [7]: 7200 ng/mL; Vd [8]: 2.18 L/kg; bioavailability [9]: 95%
CN[C@H](CC(C)C)C(=O)N[C@H]1C(=O)N[C@@H](CC(N)=O)C(=O)N[C@H]2C(=O)N[C@H]3C(=O)N[C@H](C(=O)N[C@H](C(=O)NC4C5CC6CC(C5)CC4C6)c4cc(O)cc(O)c4-c4cc3ccc4O)[C@H](O)c3ccc(c(Cl)c3)Oc3cc2cc(c3O[C@H]2O[C@@H](CO)[C@H](O)[C@@H](O)[C@@H]2O[C@H]2C[C@@](C)(N)C(O)[C@@H](C)O2)Oc2ccc(cc2Cl)[C@H]1O (stereo not given in full)	0.5 (≈ 0.316 µM)	64 (≈ 40.4 µM)	64 (≈ 40.4 µM)	4 (≈ 2.53 µM)	1 (≈ 0.632 µM)	4 (≈ 2.53 µM)	0.5 (≈ 0.316 µM)	1 (≈ 0.632 µM)	–
CN[C@H](CC(C)C)C(=O)N[C@H]1C(=O)N[C@@H](CC(N)=O)C(=O)N[C@H]2C(=O)N[C@H]3C(=O)N[C@H](C(=O)N[C@H](C(=O)O)c4cc(O)cc(O)c4-c4cc3ccc4O)[C@H](O)c3ccc(c(Cl)c3)Oc3cc2cc(c3O[C@@H]2O[C@H](CO)[C@@H](O)[C@H](O)[C@H]2O[C@H]2C[C@](C)(N)[C@H](O)[C@H](C)O2)Oc2ccc(cc2Cl)[C@H]1O [VANCOMYCIN]	–	> 128	> 128	8 (≈ 5.52 µM)	2 (≈ 1.38 µM)	16 (≈ 11 µM)	1 (≈ 0.69 µM)	–	MIC (Enterococcus faecalis [18]): > 64 µg/mL; MIC (Enterococcus faecalis [19]): > 64 µg/mL; MIC (Staphylococcus aureus [20]): 8 µg/mL (≈ 5.52 µM); MIC (Enterococcus faecalis [21]): 2 µg/mL (≈ 1.38 µM); MIC (Escherichia coli): > 50 µg/mL
CN[C@H](CC(C)C)C(=O)N[C@H]1C(=O)N[C@@H](CC(N)=O)C(=O)N[C@H]2C(=O)N[C@H]3C(=O)N[C@H](C(=O)N[C@@H](C(=O)NC45CC6CC(CC(C6)C4)C5)c4cc(O)cc(O)c4-c4cc3ccc4O)[C@H](O[C@@H]3C[C@@](C)(N)[C@H](O)[C@@H](C)O3)c3ccc(cc3)Oc3cc2cc(c3O[C@H]2O[C@@H](CO)[C@H](O)[C@@H](O)[C@@H]2O[C@H]2C[C@](C)(N)[C@@H](O)[C@H](C)O2)Oc2ccc(cc2Cl)[C@H]1O	–	–	–	–	–	–	–	–	Activity (Mus musculus [22]): Active; Activity (Bacillus anthracis [23]): Active; Activity (Mus musculus [24]): inactive; Activity (Bacillus anthracis [25]): Active
CN[C@H](CC(C)C)C(=O)N[C@H]1C(=O)N[C@@H](CC(N)=O)C(=O)N[C@H]2C(=O)N[C@H]3C(=O)N[C@H](C(=O)N[C@H](C(=O)NCC4C5CC6CC(C5)CC4C6)c4cc(O)cc(O)c4-c4cc3ccc4O)[C@H](O[C@@H]3C[C@@](C)(N)[C@H](O)[C@@H](C)O3)c3ccc(cc3)Oc3cc2cc(c3O[C@H]2O[C@@H](CO)[C@H](O)[C@@H](O)[C@@H]2O[C@H]2C[C@](C)(N)[C@@H](O)[C@H](C)O2)Oc2ccc(cc2Cl)[C@H]1O (stereo not given in full)	0.5 (≈ 0.293 µM)	16 (≈ 9.38 µM)	16 (≈ 9.38 µM)	2 (≈ 1.17 µM)	0.5 (≈ 0.293 µM)	1 (≈ 0.586 µM)	1 (≈ 0.586 µM)	0.5 (≈ 0.293 µM)	–
